In paper PMC10073267 (Journal of peptide science : an official publication of the …, 2023):

Assay: Octanol–water partitioning in the presence of sodium dodecanoate
Type: physicochemical
Details: mean ± SD; octanol–water partitioning with sodium dodecanoate (2.5 equiv); D2O
Outline: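 Test compound dissolved in D2O as 0.02 M stock, mixed with equal volume of octanol, with or without sodium dodecanoate (2.5 equiv), triplicate tubes each. Vortexed 30 s, centrifuged 15 min, ambient ~22 °C. Aqueous-layer NMR integrations pre- and post-wash compared. Partitioning taken as difference between octanol-only and octanol + lipid washes, averaged over three replicates.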

| Percent in Aqueous Layer [%] | SMILES |
| --- | --- |
| 30.4 ± 1.5 | CC(=O)N[C@@H](CCCN=C(N)N)C(N)=O [1·H^+, Ac-Arg-NH2] |
| 19.8 ± 0.1 | CNC(=O)[C@H](CCCNC(=N)N)NC(C)=O [2·H^+, Ac-Arg-NHMe] |
| 18.3 ± 0.7 | CC(=O)N[C@@H](CCCNC(=N)N)C(=O)N(C)C [3·H^+, Ac-Arg-NMe2] |
| 12.7 ± 1.6 | CC(=O)N(C)C(CCCN=C(N)N)C(=O)N(C)C (stereo not shown) [4·H^+, Ac-(N-Me)Arg-NMe2] |
